This sample holds only a part of the variants without activity.
B1: tRNA (parent)
chain: GUUCCGUUGGCGUAAUGGUAACGCGUCUCCCUCCUAAGGAGAAGACUGCGGGUUCGAGUCCCGUACGGAACG

Variants of: B1
Assay: yeast fitness relative to wild type (ratio to wild type); higher = fitter; tRNA-Arg(CCU), competitive growth, 37 C, YPD
In short: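 Variants of the tRNA-Arg(CCU) gene were chemically synthesised with a 3% per-site mutation rate across 69 sites and placed at the native genomic locus in Saccharomyces cerevisiae. Six parallel replicates of the pooled strains were competed in YPD at 37°C for 24 hours, and gene amplicons from the start and end populations were read by 100-nucleotide paired-end sequencing. Darwinian fitness relative to wild type was derived from changes in genotype frequencies. Genotypes required ≥ 100 starting reads, and estimates < 0.5 were set to 0.5.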

Yeast fitness, 0.709:
GUUCUGUUGGUGUAAUGGUAACGCGUCUCCCUCCUAAGGUGAAGACUAUGGGUUCGAGUCCCGUACGGAACG [C5U C11U A40U G48A C49U]

Yeast fitness, 0.627:
GUUCUGUUGGCGUAAUGGUAAGGCGUCUACCUCCUAAGGAGAAGUCUGCGGGUUCGAGUCCCGUACGGAACG [C5U C22G C29A A45U]

Yeast fitness, 0.537:
GUUCUGUUGGUGUAAUGGUAACGCGUCUCCCCCCUAAGGAGAAGACUGUGGGUUCGAGUCCCGUACGGAACG [C5U C11U U32C C49U]

Yeast fitness, 0.563:
GUUCUGUUGGUGUAAUGGUAACGCGUCUCCCUCCUAAGGAGAAGAUUGCGGGUUCGAGUCCCGUUCGGUACG [C5U C11U C46U A65U A69U]

Yeast fitness, 0.539:
GUUCUGUUGGCGUAAUGGUAAGGCGUCUACCUCCUAAGGAGAAGUCUGCGGGUUCGAGUCCCGUACGGAUCG [C5U C22G C29A A45U A70U]

Yeast fitness, 0.569:
GUUCUGUUGGCGUAAUGGUAAAGCGUGUCCCUCCUAAGGAGAAGACUGCGGGUUCGAGUCCCGUACGGAACG [C5U C22A C27G]

Yeast fitness, 0.731:
GUUCUGUUGGUGUCAUGGUAACGCGUCUCCCUCCUAAGGAGAAGACUGCGGGUUCGAGUCCCGUACGGAACG [C5U C11U A14C]

Yeast fitness, 0.552:
GUUCUGUUGGGGUAAUGGUAACGUGUCUCCCUCCUAAGGAGCAGACUGCGGGUUCGAGUCCCGUACGGAACG [C5U C11G C24U A42C]
GUUCUGUUGGCGUAAUGGUAAGGCGUCUCUCUGCUAAGGAGAAGACUGCGGGUUCGAGUCCCGUACGGGACG [C5U C22G C30U C33G A69G]

Yeast fitness, 0.547:
GUUCUGUUGGCGUAAUGGUAAGGCGUCUCCCUCCUAAGGAGAAGACUGCGGGUUCGAGUCCCGUAGGGAACG [C5U C22G C66G]

Yeast fitness, 0.628:
GUUCUGUUGGCGUAAUGGUAAAGCGUCUCCCUCCUAAGGAGAAGACUGCGGGUUCGAGUGCCGUACGGAACG [C5U C22A C60G]

Yeast fitness, ≤ 0.5:
GUUCUGUUGGGGUAAUGGUAACGCGUCUCCCACCGAAGGAGAAGACUGCGGGUUAGAGUCGCGUACGGAACG [C5U C11G U32A U35G C55A C61G]
GUUCUGUUGGCGUAAUGGUAAAGCGUCUCCCUCCUAAGGAGAAGACUGCGGGUUCGAGUCUCGUCCGGAACG [C5U C22A C61U A65C]
GUUCUGUUGGUGUAAUAGUAACGCGUCUCCGUCCUAAGGAGAAGACUGCGGGUUCGAGUCCCGUACGAAACG [C5U C11U G17A C31G G68A]
GUUCUGUUGGUGUAAUGGUACCGUGCCACCGUCCUAAGGAGAAGACUGGGGGUUCGAGUCCCGUACGGAACG [C5U C11U A21C C24U U26C U28A C31G C49G]
GUUCUGUUGGAGUAAUGGUAGCGCGUCUCCCUCCUAAGGUGAAGACUGCGGGUUCGAGUCCCGUACGCAACG [C5U C11A A21G A40U G68C]
GUUCUGUUGGAGUAAUGGUAACGCGUCUCCCUCCUAAGGAGAAGACUGCGGGUCCGAGUCCCAUACGGAACG [C5U C11A U54C G63A]
GUUCUGUUGGAGUAAUGGUAACGCGUCUCCCUCCUAAGGGGAAGACUGCGGGUUAGAGUCCCGUAAGGAACG [C5U C11A A40G C55A C66A]
GUUCUGUUGGUGUAAUGGUAACGCGUCUCCCUCCUUAGGAGAAGACUGCGGGUUCGAGUACCGUACGGAACG [C5U C11U A36U C60A]
GUUCUGUUGGUGUAAUGGUAACGCGUCUCCCUCCUUAGGAGAAGACUGCGGGUUCGAGUCCCGUAUGGAACG [C5U C11U A36U C66U]
GUUCUGUUGGCGUAAUGGUAAGGCGUCUCCCUCCUAAGGGGAAGACUGCGGGUUCGAGUCCCGUACGGAGCG [C5U C22G A40G A70G]
GUUCUGUUGGUGUACUGGUAACGCGUCACCCUCCUAAGGAGAAGACUGCGGGUUCGAGUCCUGUAAGGAACG [C5U C11U A15C U28A C62U C66A]
GUUCUGUUGGUGUGGUGGUAACGCGUCUCCCUCCUAAGGAGAAGACUCCGGGUUCGAGUCCCGUACGGAACG [C5U C11U A14G A15G G48C]
GUUCUGUUGGUGUAAUGGUAACGCGUCUCGCUCCUAAGGAGAAGACUGCGGGUUCGAGUCACGUACGGAACG [C5U C11U C30G C61A]
GUUCUGUUGGAGUAAUGGUACCGCGUGUCCCUCCUAAGGAGAAGACUGCGGGUUCGAGUCCCGUACGCAACG [C5U C11A A21C C27G G68C]
GUUCUGUUGGGGUAAUGGGAACGGGUCUCUCUCCUAAGGAGAAGACUGCGGGUUCGAGUCUCGUACGGAACG [C5U C11G U19G C24G C30U C61U]
GUUCUGUUGGCGUAAUGGUAAGGCGUCUCUCUGCUAAGGAGAAGACUGCGGGUUCGAGUCCCGUACGGAACG [C5U C22G C30U C33G]
GUUCUGUUGGUGUAAUGGUAACGCGUCCCCCUCGUAAGGGGAGGAGUGCGGAUUUGAGUCCCGUAUGGAACG [C5U C11U U28C C34G A40G A43G C46G G52A C55U C66U]
GUUCUGUUGGCGUAAUGGUAAGGCGUCUCCCUCCUAAGGGGAAGAUUGCGGGUUCGAGUCCUGUACGGAACG [C5U C22G A40G C46U C62U]
GUUCUGUUGGUGUAAUGGUAACGCGUCUCCCUCCUAAGGAGAAGACUGCGGGGUCAAGUCUCGUACGGAACG [C5U C11U U53G G56A C61U]
GUUCUGUUGGCGUAAUGGUAAGGCGUCUGCCUCCUAAGGAGAAGACUGCGGGUUCGAGUCCCGUACGCAACG [C5U C22G C29G G68C]
GUUCUGUUGGGGUAAUGGUAACGUGUCUCCCUCCUAAGGAGCAGACUGCGGGUUCGAGUCCCGUACAGAACG [C5U C11G C24U A42C G67A]
GUUCUGUUGGCGUAAUGGUAAGGCGUCUCCCUCCUAAGGAGAAGACUGCCGGUUCGAGUCCCGUACGGAACG [C5U C22G G50C]
GUUCUGUUGGGGGAAUGGUAACCCGUCUCCCUCUUAAGGAGAAGACUGCGGGUUCGAGCCCCGUAUGGAACG [C5U C11G U13G G23C C34U U59C C66U]
GUUCUGUUGGUGUAAUGGUAACGCGUCUCCCUGCUAAGGAGACGACUGCGGGUUCGAGUCCCGUACGGAACG [C5U C11U C33G A43C]
GUUCUGUUGGAGCAAUGGUAACGGGUCUCGCUCCUAAGGAGAAGACUGCGGGUUCGAGUUCCGUACGGUACG [C5U C11A U13C C24G C30G C60U A69U]
GUUCUGUUGGUGUAAUGGUAACGGGUCUCCCUCCUAAGGAGAAGACUGCGGGUUCGAGUCUGGUCCGGAACG [C5U C11U C24G C61U C62G A65C]

Yeast fitness, 0.566:
GUUCUGUUGGCGUAAUGGUAAGGCGUCUCCCUCCUAAGGAGAAGCCUGCGGGUUCGAGUCCCGUACGGAACG [C5U C22G A45C]
